Assay results taken from ChEMBL document CHEMBL2016559, “Synthesis and cytotoxic activity evaluation of dihydrocucurbitacin B and cucurbitacin B derivatives” (Bioorg Med Chem, 2012).

Experiments:
[1] = system: A549; test: Cytotoxicity against human A549 cells after 72 hrs by MTT assay; type: functional, cell-based; settings: A549, 72 h
Procedure, shortened: (§1)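 A549 human NSCLC cells kept in MEM with 10% FBS, penicillin/streptomycin and amphotericin B at 37 °C under humidified 5% CO2. Seeded at 1x10⁴ cells/well and left 24 h, then exposed to a range of concentrations for 48 h or 72 h at 37 °C. MTT (1 mg/mL) added for 4 h, formazan dissolved in DMSO, absorbance read at 540 nm. IC50 taken against untreated controls by log(compound) vs normalized response (variable slope) fit, with 95% CI.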

[2] = system: A549; test: Cytotoxicity against human A549 cells after 48 hrs by MTT assay; type: functional, cell-based; settings: A549, 48 h; procedure, shortened: as §1
[3] = system: A549; test: Ratio of IC50 for human A549 cells after 48 hrs to IC50 for human A549 cells after 72 hrs; type: functional
Procedure, shortened: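 Ratio of the 48 h to the 72 h IC50 in A549 cells. Both IC50s come from the MTT assay (1x10⁴ cells/well, 24 h attachment, then 48 h or 72 h compound exposure). Each was fitted by log(compound) vs normalized response nonlinear regression (variable slope), relative to untreated controls.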

Structure (SMILES)	IC50 [1] [µM]	IC50 [2] [µM]	Ratio IC50 [3]
CC(=O)OC(C)(C)CCC(=O)[C@](C)(O)[C@H]1C(=O)C[C@@]2(C)[C@@H]3CC=C4[C@@H](C[C@H](O)C(=O)C4(C)C)[C@]3(C)C(=O)C[C@]12C	26.5	54.4	2.1
CC(=O)OC(C)(C)CCC(=O)[C@](C)(O)[C@H]1C(=O)C[C@@]2(C)[C@@H]3CC=C4[C@@H](C=C(O)C(=O)C4(C)C)[C@]3(C)C(=O)C[C@]12C	> 100	> 100	
CC(=O)O[C@H]1C[C@@H]2C(=CC[C@@H]3[C@@]2(C)C(=O)C[C@]2(C)[C@@H]([C@@](C)(O)C(=O)CCC(C)(C)OC(C)=O)[C@H](OC(C)=O)C[C@@]32C)C(C)(C)C1=O	72.5	> 100	
CC(=O)OC(C)(C)CCC(=O)[C@](C)(O)[C@H]1[C@H](OC(=O)CCC(=O)O)C[C@@]2(C)[C@@H]3CC=C4[C@@H](C[C@H](OC(=O)CCC(=O)O)C(=O)C4(C)C)[C@]3(C)C(=O)C[C@]12C	> 100	> 100	
CC(=O)O[C@H]1C[C@@H]2C(=CC[C@@H]3[C@@]2(C)C(=O)C[C@]2(C)[C@@H]([C@@](C)(O)C(=O)/C=C/C(C)(C)OC(C)=O)[C@H](OC(C)=O)C[C@@]32C)C(C)(C)C1=O	2.64	14.7	5.5
CC(=O)OC(C)(C)CCC(=O)[C@](C)(O)[C@H]1[C@H](O)C[C@@]2(C)[C@@H]3CC=C4[C@@H](C[C@H](OC(=O)c5ccccc5)C(=O)C4(C)C)[C@]3(C)C(=O)C[C@]12C	> 100	> 100	
CC(=O)OC(C)(C)CCC(=O)[C@](C)(O)[C@H]1[C@H](OC(=O)c2ccccc2)C[C@@]2(C)[C@@H]3CC=C4[C@@H](C[C@H](OC(=O)c5ccccc5)C(=O)C4(C)C)[C@]3(C)C(=O)C[C@]12C	> 100	> 100	
CC(=O)OC(C)(C)CCC(=O)[C@](C)(O)[C@H]1[C@H](OC(=O)n2ccnc2)C[C@@]2(C)[C@@H]3CC=C4[C@@H](C[C@H](OC(=O)n5ccnc5)C(=O)C4(C)C)[C@]3(C)C(=O)C[C@]12C	> 100	> 100	
CC(=O)O[C@@H]1C[C@@]2(C)[C@@H]3CC=C4[C@@H](C[C@H](Sc5ccccc5)C(=O)C4(C)C)[C@]3(C)C(=O)C[C@]2(C)[C@H]1[C@@](C)(O)C(=O)CCC(C)(C)OC(C)=O	> 100	> 100	
CC(=O)O[C@@H]1C[C@@]2(C)[C@@H]3CC=C4[C@@H](C[C@H](SC(C)=O)C(=O)C4(C)C)[C@]3(C)C(=O)C[C@]2(C)[C@H]1[C@@](C)(O)C(=O)CCC(C)(C)OC(C)=O	> 100	> 100	
CC(=O)OC(C)(C)CCC(=O)[C@](C)(O)[C@H]1[C@H](O)C[C@@]2(C)[C@@H]3CC=C4[C@@H](Cc5sc(N)nc5C4(C)C)[C@]3(C)C(=O)C[C@]12C	> 100	> 100	
CC(=O)OC(C)(C)/C=C/C(=O)[C@](C)(O)[C@H]1[C@H](O)C[C@@]2(C)[C@@H]3CC=C4[C@@H](Cc5sc(N)nc5C4(C)C)[C@]3(C)C(=O)C[C@]12C	11.5	28.8	2.5
CC(=O)OC(C)(C)CCC(=O)[C@](C)(O)[C@H]1[C@H](O)C[C@@]2(C)[C@@H]3CC=C4[C@@H](C[C@H](Br)C(=O)C4(C)C)[C@]3(C)C(=O)C[C@]12C	29.1	34.9	1.2
CC(=O)OC(C)(C)/C=C/C(=O)[C@](C)(O)[C@H]1[C@H](O)C[C@@]2(C)[C@@H]3CC=C4[C@@H](C[C@H](Br)C(=O)C4(C)C)[C@]3(C)C(=O)C[C@]12C	0.12	1.33	11.1
CC(=O)OC(C)(C)CCC(=O)[C@](C)(O)[C@H]1[C@H](O)C[C@@]2(C)[C@@H]3CC=C4[C@@H](C=C(N)C(=O)C4(C)C)[C@]3(C)C(=O)C[C@]12C	> 100	> 100	
CC(=O)O[C@@H]1C[C@@]2(C)[C@@H]3CC=C4[C@@H](C=C(N)C(=O)C4(C)C)[C@]3(C)C(=O)C[C@]2(C)[C@H]1[C@@](C)(O)C(=O)CCC(C)(C)OC(C)=O	55.2	> 100	
CC(=O)OC(C)(C)/C=C/C(=O)[C@](C)(O)[C@H]1[C@H](O)C[C@@]2(C)[C@@H]3CC=C4[C@@H](C=C(N)C(=O)C4(C)C)[C@]3(C)C(=O)C[C@]12C	0.12	0.42	3.5

Structure (SMILES)	IC50 [1] [µM]	IC50 [2] [µM]	Ratio IC50 [3]
CC(=O)OC(C)(C)CCC(=O)[C@](C)(O)[C@H]1[C@H](OC(=S)n2ccnc2)C[C@@]2(C)[C@@H]3CC=C4[C@@H](C[C@H](OC(=S)n5ccnc5)C(=O)C4(C)C)[C@]3(C)C(=O)C[C@]12C	6.9	14.7	2.1
CC(=O)OC(C)(C)CCC(=O)[C@](C)(O)[C@H]1[C@H](O)C[C@@]2(C)[C@@H]3CC=C4[C@@H](CCC(=O)C4(C)C)[C@]3(C)C(=O)C[C@]12C	66.7	> 100	
CC(=O)OC(C)(C)CCC(=O)[C@](C)(O)[C@H]1CC[C@@]2(C)[C@@H]3CC=C4[C@@H](CCC(=O)C4(C)C)[C@]3(C)C(=O)C[C@]12C	11.5	> 100	
CC(=O)[C@H]1[C@H](OC(=O)c2ccccc2)C[C@@]2(C)[C@@H]3CC=C4[C@@H](C[C@H](OC(=O)c5ccccc5)[C@@H](O)C4(C)C)[C@]3(C)C(=O)C[C@]12C	> 100	> 100	
CC(=O)[C@H]1[C@H](O)C[C@@]2(C)[C@@H]3CC=C4[C@@H](C=C(O)C(=O)C4(C)C)[C@]3(C)C(=O)C[C@]12C	> 100	> 100	
CC(=O)OC(C)(C)/C=C/[C@H](O)[C@](C)(O)[C@H]1[C@H](O)C[C@@]2(C)[C@@H]3CC=C4[C@@H](C[C@H](O)[C@@H](O)C4(C)C)[C@]3(C)C(=O)C[C@]12C	> 100	> 100	
CC(=O)O[C@H]1C[C@@H]2C(=CC[C@@H]3[C@@]2(C)C(=O)C[C@]2(C)[C@@H]([C@@](C)(OC(=O)C(F)(F)F)C(=O)CCC(C)(C)OC(C)=O)[C@H](OC(C)=O)C[C@@]32C)C(C)(C)C1=O	> 100	> 100	
CC(=O)O[C@H]1C[C@@H]2C(=CC[C@@H]3[C@@]2(C)C(=O)C[C@]2(C)[C@@H]([C@@](C)(O)C(=O)CC=C(C)C)[C@H](OC(C)=O)C[C@@]32C)C(C)(C)C1=O	42.6	> 100	
CC(=O)OC(C)(C)CCC(=O)[C@](C)(O)[C@H]1[C@H](O)C[C@@]2(C)[C@@H]3CC=C4[C@@H](C=CC(=O)C4(C)C)[C@]3(C)C(=O)C[C@]12C	77.7	87.8	1.1
CC(=O)O[C@H]1C[C@@H]2C(=CC(=O)[C@@H]3[C@@]2(C)C(=O)C[C@]2(C)[C@@H]([C@@](C)(O)C(=O)CCC(C)(C)OC(C)=O)[C@H](OC(C)=O)C[C@@]32C)C(C)(C)C1=O	> 100	> 100	
CC(=O)OC(C)(C)CCC(=O)[C@](C)(O)[C@H]1[C@H](O)C[C@@]2(C)[C@@H]3CC=C4[C@@H](C=C(O)C(=O)C4(C)C)[C@]3(C)C(=O)C[C@]12C	> 100	> 100	
CC(=O)OC(C)(C)CCC(=O)[C@](C)(O)[C@H]1[C@H](O)C[C@@]2(C)[C@@H]3CC=C4[C@@H](C[C@H](O)C(=O)C4(C)C)[C@]3(C)C(=O)C[C@]12C [23,24-DIHYDROCUCURBITACIN B]	12.1	19.9	1.6
CC(=O)OC(C)(C)/C=C/C(=O)[C@](C)(O)[C@H]1[C@H](O)C[C@@]2(C)[C@@H]3CC=C4[C@H](C[C@H](O)C(=O)C4(C)C)[C@]3(C)C(=O)C[C@]12C [CUCURBITACIN B]	0.04	0.13	3.3
COc1cccc2c1C(=O)c1c(O)c3c(c(O)c1C2=O)C[C@@](O)(C(=O)CO)C[C@@H]3O[C@H]1C[C@H](N)[C@H](O)[C@H](C)O1 [DOXORUBICIN]	1.18	3.69	3.1
CC(=O)[C@H]1[C@H](O)C[C@@]2(C)[C@@H]3CC=C4[C@@H](C[C@H](O)[C@@H](O)C4(C)C)[C@]3(C)C(=O)C[C@]12C [HEXANORCUCURBITACIN F]	> 100	> 100	
CC(=O)O[C@H]1C(=O)[C@@]2(C)[C@H]([C@H](OC(=O)c3ccccc3)[C@]3(O)C[C@H](OC(=O)[C@H](O)[C@@H](NC(=O)c4ccccc4)c4ccccc4)C(C)=C1C3(C)C)[C@]1(OC(C)=O)CO[C@@H]1C[C@@H]2O [PACLITAXEL]	0.19	1.16	6.1
